Seven molecules from ChEMBL document CHEMBL4376807, “Hydroxamic Acid Derivatives of β-Carboline/Hydroxycinnamic Acid Hybrids Inducing Apoptosis and Autophagy through the PI3K/Akt/mTOR Pathways” (J Nat Prod, 2019) can be followed below.

Assay [1] has as its system Bel-7402. Put plainly: Induction of apoptosis in human Bel7402 cells assessed as annexin-V positive cells at 5 uM after 72 hrs by Annexin-V/PI staining based flow cytometry relative to control. It is filed as functional. Summed up:
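Bel7402 cells (10 000) cultured overnight, then exposed to compound at 1.0 or 5.0 μM, or vehicle, for 72 h. Harvested, stained with annexin-V APC and 7-AAD for 15 min. Apoptotic percentage measured by flow cytometry (APC ex 633/em 660 nm; 7-AAD ex 488/em 647 nm). Three separate assays, mean ± SD.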
(In general: A flow cytometer gives signals particle by particle.)

The test system of assay [2] is Bel-7402. Put plainly: Induction of apoptosis in human Bel7402 cells assessed as increase in cleaved caspase-3 level at 5 uM after 72 hrs by Western blot analysis. It is filed as functional, cell-based. An outline of the steps: (§1)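 Subconfluent Bel7402 cells (1.5 × 10^5/mL) exposed to vehicle or compound for 72 h, then lysed. Lysates (0.05 mg/lane) run on 12% SDS-PAGE, transferred to nitrocellulose, blocked in 5% nonfat milk. Probed for Bax, Bcl-2, cleaved caspase-3 and cleaved PARP, with HRP secondary and chemiluminescence. Levels normalized to β-actin; three separate assays, mean ± SD.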

For assay [3], the system named is Bel-7402. Nature of the assay: Induction of autophagy in human Bel7402 cells assessed as upregulation of LC3-2 level at 5 uM after 24 to 72 hrs by Western blot analysis. Type of assay: functional, cell-based. An outline of the steps:
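Bel7402 cells (1.5 × 10^5/mL) exposed to compound at indicated doses, or vehicle, for 24 or 72 h. Lysates (0.05 mg/lane) separated on 12% SDS-PAGE, blotted to nitrocellulose, blocked in 5% milk. Probed with anti-LC3, anti-p62 and anti-beclin-1, HRP secondary, chemiluminescent detection. Levels quantified relative to β-actin; three separate assays, mean ± SD.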
A general note: In western blotting, separated proteins are transferred to a membrane and probed.

The test system of assay [4] is Bel-7402. Put plainly: Induction of autophagy in human Bel7402 cells assessed as accumulation of autophagic vacuoles at 5 uM after 24 hrs by acridine orange staining based fluorescence microscopic method. Type of assay: functional, cell-based. Summed up:
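Bel7402 cells (10 000) cultured overnight, then exposed to compound at 1.0 or 5.0 μM, or vehicle. Stained with 1 mg/mL acridine orange for 15−20 min, then dye removed. Red versus green fluorescence viewed by fluorescence microscopy at 400×. Representative images from three independent experiments.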

The test system of assay [5] is Bel-7402. Put plainly: Induction of apoptosis in human Bel7402 cells assessed as increase in cleaved PARP level at 5 uM after 72 hrs by Western blot analysis. It is filed as functional, cell-based. An outline of the steps:
as §1

Assay [6] is described as follows: Inhibition of PI3K/AKT/mTOR signaling in human Bel7402 cells assessed as reduction in AKT phosphorylation at 20 uM after 24 to 72 hrs by Western blot analysis. It is filed as cell-based. An outline of the steps: (§2)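 Bel7402 cells (1.5 × 10^5/mL) treated 24 or 72 h. Lysates (0.05 mg/lane) run on 12% SDS-PAGE, transferred to nitrocellulose, blocked with 5% nonfat milk. Probed for phospho-Akt (Ser473), total Akt, phospho-mTOR, total mTOR and β-actin; HRP secondary, chemiluminescent detection. Bands quantified against vehicle control; mean ± SD of three separate assays.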

Assay [7] can be described thus: Inhibition of PI3K/AKT/mTOR signaling in human Bel7402 cells assessed as reduction in mTOR phosphorylation at 20 uM after 24 to 72 hrs by Western blot analysis. It is filed as cell-based. Summed up: as §2
The target in assay [8] is Histone deacetylase 1 (Homo sapiens, UniProt Q13547). Nature of the assay: Inhibition of HDAC1 (unknown origin) using Boc-Lys (Ac)-AMC as substrate incubated for 60 mins by fluorimetric assay.
Chain of Histone deacetylase 1 (Q13547 whole entry): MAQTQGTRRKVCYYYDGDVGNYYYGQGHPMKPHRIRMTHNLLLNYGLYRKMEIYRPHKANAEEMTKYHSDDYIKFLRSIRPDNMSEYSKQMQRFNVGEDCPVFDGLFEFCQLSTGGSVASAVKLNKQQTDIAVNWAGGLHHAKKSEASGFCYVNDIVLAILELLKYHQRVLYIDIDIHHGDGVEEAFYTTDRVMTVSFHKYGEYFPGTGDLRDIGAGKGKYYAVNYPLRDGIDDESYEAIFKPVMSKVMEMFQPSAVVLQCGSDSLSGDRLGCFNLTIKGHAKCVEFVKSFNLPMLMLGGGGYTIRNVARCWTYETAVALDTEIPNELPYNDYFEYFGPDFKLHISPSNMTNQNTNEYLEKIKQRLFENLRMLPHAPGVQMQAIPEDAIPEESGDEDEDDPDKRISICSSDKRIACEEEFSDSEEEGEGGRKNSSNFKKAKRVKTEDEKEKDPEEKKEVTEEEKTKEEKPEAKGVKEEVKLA
In assay [9] the test system is Bel-7402. Put plainly: Induction of apoptosis in human Bel7402 cells assessed as annexin-V positive cells at 20 uM after 72 hrs by […] relative to control. Type of assay: functional.
In assay [10] the test system is Bel-7402. Nature of the assay: Induction of autophagy in human Bel7402 cells assessed as accumulation of autophagic vacuoles at 20 uM after 24 hrs by acridine orange staining based fluorescence microscopic method. It is filed as functional, cell-based. An outline of the steps: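 Bel7402 cells (10 000) seeded overnight, then exposed alongside vehicle. Stained with acridine orange (1 mg/mL) for 15−20 min. Autophagic vacuoles scored by fluorescence microscopy as red versus green fluorescence at 400×. Representative images from three independent experiments.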

For assay [11], the system named is Bel-7402. Put plainly: Antiproliferative activity against human Bel7402 cells after 72 hrs by MTT assay. Type of assay: functional, cell-based. The settings on record: Bel-7402, 72 h.
The test system of assay [12] is HepG2. Put plainly: Antiproliferative activity against human HepG2 cells after 72 hrs by MTT assay. It is filed as functional, cell-based. The settings on record: HepG2, 72 h. For orientation: Tetrazolium assays rely on reduction of a dye to a coloured formazan, in cell work by metabolically active cells.
For assay [13], the system named is SMMC-7721. Nature of the assay: Antiproliferative activity against human SMMC7721 cells after 72 hrs by MTT assay. It is filed as functional, cell-based. The settings on record: SMMC-7721, 72 h.
Assay [14] has as its system Huh-7. Put plainly: Antiproliferative activity against human HuH7 cells after 72 hrs by MTT assay. It is filed as functional, cell-based. The following applies: Huh-7, 72 h.
For assay [15], the target named is T1, Protein deacetylase HDAC6 (Homo sapiens, UniProt Q9UBN7).
T1 sequence (Q9UBN7 whole entry): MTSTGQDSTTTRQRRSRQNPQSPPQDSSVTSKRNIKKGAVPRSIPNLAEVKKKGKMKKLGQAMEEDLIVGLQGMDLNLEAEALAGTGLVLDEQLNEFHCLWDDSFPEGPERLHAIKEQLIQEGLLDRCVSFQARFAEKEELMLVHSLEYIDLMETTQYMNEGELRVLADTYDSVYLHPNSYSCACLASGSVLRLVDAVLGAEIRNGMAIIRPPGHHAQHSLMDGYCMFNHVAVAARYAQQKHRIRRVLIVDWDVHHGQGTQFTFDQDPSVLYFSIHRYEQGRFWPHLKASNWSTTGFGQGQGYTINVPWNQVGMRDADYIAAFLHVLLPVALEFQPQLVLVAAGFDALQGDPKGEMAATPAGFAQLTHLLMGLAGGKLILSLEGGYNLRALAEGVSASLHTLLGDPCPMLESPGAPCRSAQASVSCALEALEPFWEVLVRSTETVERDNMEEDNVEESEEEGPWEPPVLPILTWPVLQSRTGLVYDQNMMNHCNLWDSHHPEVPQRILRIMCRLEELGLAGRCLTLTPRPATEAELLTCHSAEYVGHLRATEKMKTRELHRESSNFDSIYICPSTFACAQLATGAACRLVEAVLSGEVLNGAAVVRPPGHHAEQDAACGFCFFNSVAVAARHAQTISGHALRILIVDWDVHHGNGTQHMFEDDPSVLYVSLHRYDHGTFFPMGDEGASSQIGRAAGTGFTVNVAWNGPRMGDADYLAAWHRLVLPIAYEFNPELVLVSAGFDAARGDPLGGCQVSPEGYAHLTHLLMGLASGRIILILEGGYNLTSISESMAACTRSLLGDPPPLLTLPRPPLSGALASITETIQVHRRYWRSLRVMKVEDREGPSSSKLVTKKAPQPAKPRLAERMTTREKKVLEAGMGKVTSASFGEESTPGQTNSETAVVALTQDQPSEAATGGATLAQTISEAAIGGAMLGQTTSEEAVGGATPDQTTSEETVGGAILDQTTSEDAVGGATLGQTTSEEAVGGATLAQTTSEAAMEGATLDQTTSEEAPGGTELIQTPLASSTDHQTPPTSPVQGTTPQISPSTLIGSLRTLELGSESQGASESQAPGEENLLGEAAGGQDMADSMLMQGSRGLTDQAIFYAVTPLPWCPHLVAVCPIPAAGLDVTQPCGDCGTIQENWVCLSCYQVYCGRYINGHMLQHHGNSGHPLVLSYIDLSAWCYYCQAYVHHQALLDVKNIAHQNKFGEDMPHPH
Put plainly: Inhibition of human HDAC6 using Boc-Lys (Ac)-AMC as substrate incubated for 60 mins by fluorimetric assay.

Assay [16] has as its target Histone deacetylase 3 (Homo sapiens, UniProt O15379). Put plainly: Inhibition of human HDAC3 using Boc-Lys (Ac)-AMC as substrate incubated for 60 mins by fluorimetric assay.
The species named for assay [17] is Homo sapiens. Nature of the assay: Selectivity ratio of IC50 for human HDAC3 to IC50 for human HDAC6. Summed up: (§3)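 Recombinant human HDAC1, 3, 6 and 8 (fluorimetric kit) incubated with compound over a range of concentrations and Boc-Lys(Ac)-AMC substrate at 37 °C for 60 min. Reaction quenched with lysine developer; after 30 min, fluorescence read at ex 355/em 460 nm. Inhibition taken relative to control and IC50 fitted; ratios built from these IC50s.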

Assay [18] addresses T2, Histone deacetylase 8 (Homo sapiens, UniProt Q9BY41).
T2 sequence (Q9BY41 whole entry): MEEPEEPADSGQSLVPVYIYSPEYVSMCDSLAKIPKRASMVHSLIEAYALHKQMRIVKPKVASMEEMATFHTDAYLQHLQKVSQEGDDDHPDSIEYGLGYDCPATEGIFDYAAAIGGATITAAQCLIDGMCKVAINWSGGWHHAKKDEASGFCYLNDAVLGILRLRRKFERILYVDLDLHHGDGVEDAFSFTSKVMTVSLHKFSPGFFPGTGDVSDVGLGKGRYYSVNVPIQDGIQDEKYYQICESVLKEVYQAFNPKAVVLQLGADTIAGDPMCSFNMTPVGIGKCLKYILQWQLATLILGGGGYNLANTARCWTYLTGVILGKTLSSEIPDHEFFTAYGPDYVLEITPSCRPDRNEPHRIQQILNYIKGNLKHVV
Nature of the assay: Inhibition of human HDAC8 using Boc-Lys (Ac)-AMC as substrate incubated for 60 mins by fluorimetric assay.

The species entered for assay [19] is Homo sapiens. Put plainly: Selectivity ratio of IC50 for HDAC1 (unknown origin) to IC50 for human HDAC6. An outline of the steps:
as §3

Molecules are shown by their SMILES. Calls of active or inactive are those of the source. The rule behind the calls is not given here.

Chain of Histone deacetylase 3 (O15379 whole entry): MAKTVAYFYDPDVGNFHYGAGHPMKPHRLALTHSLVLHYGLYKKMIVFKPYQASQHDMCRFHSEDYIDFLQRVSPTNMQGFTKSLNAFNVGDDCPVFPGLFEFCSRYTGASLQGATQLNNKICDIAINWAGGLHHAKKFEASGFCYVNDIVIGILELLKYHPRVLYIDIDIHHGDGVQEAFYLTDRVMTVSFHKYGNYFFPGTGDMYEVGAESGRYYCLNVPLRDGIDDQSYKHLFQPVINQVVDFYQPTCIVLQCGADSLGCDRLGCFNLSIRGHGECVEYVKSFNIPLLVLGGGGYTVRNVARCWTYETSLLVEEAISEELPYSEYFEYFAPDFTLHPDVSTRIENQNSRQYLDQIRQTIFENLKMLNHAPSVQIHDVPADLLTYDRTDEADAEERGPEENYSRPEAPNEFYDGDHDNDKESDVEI

On to `O=C(CCCCCCC(=O)Nc1ccccc1)NO` [VORINOSTAT], for which the Activity in assay [1] came out at 45.4%. Moreover, the outcome in [2], in assay [3], in [4] and in assay [5] was Active.
Take `COc1ccc2c(c1)[nH]c1c(C)nccc12` [HARMINE]: the inhibition result in [6] and in assay [7] was “Active” in each case. Besides, the IC50 – broadly, the concentration needed to halve the response being measured – in assay [8] is above 1 µM. Moreover, the Activity in [9] is given as 36.1%. Further, the result in assay [10] was Active.
`COc1ccc(-c2nc(NCCOc3ccc(/C=C/C(=O)NO)cc3)cc3c2[nH]c2ccccc23)cc1`: the IC50 in assay [11] was determined as 5.2 µM; in [8] it was 0.075 µM; in assay [12] it was 5.8 µM; in [13], 6.3 µM.
Regarding `COc1ccc(-c2nc(NCCCCOc3ccc(/C=C/C(=O)NO)cc3OC)cc3c2[nH]c2ccccc23)cc1`, the IC50 was determined as 4.6 µM in assay [11]; 0.061 µM in [8]; 5.3 µM in assay [12]; 6.2 µM in assay [14]; 7.1 µM in assay [13].
As to `COc1ccc(-c2nc(NCCCCOc3ccc(/C=C/C(=O)NO)cc3)cc3c2[nH]c2ccccc23)cc1`, the IC50 in [11] is 8.9 µM; in [8], 0.125 µM; in assay [12], 9.5 µM; in [13] it was above 12.5 µM.
For `COc1ccc(-c2nc(NCCCOc3ccc(/C=C/C(=O)NO)cc3)cc3c2[nH]c2ccccc23)cc1` the same measures were 4 µM, 0.057 µM, 3.4 µM and 4.1 µM.
Consider `COc1ccc(-c2nc(NCCOc3ccc(/C=C/C(=O)NO)cc3OC)cc3c2[nH]c2ccccc23)cc1`, for which the IC50 is 1.8 µM in [11]; 0.017 µM in assay [15]; 0.032 µM in [8]; 0.125 µM in assay [16]; 4.8 µM in [12]; above 1 µM in assay [18]. Also, the IC50 in assay [14] came out at 2.8 µM; in [13], 4 µM. In addition, the values for the Ratio IC50 in assay [17] and in assay [19] were 7 to 11 and 2, respectively.
